Compound activity: PubChem, several laboratories
Most compounds without a hit are left out; they make up all but 1.3% or so of the library.
LEDGF integ inh: blockers of LEDGF/p75-dependent integrase strand transfer – biochemical, TR-FRET, high throughput, primary screen. TR-FRET IN-LEDGF/p75 DNA integration, Eu/Cy5. inhibition, % at 3.7 µM. hit rate 0.64% among 370,000;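 active = inhibition above the screen-wide mean plus 3 SD, cut at about 13% in these data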;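 note: signal is the Cy5 over europium emission ratio at 671 and 618 nm; 0% = plate median of compound wells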
Casp6 inh: human caspase-6 inhibitors, primary screen, biochemical, VEID-R110 fluorescence, single point, set 2; inhibition, % at 12.5 µM; P55212; purified caspase-6, Z-VEID-R110 cleavage fluorescence; hit rate 0.53% among 350,000;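 active = mean inhibition across replicates at least about 35%, with every replicate also reaching that limit, limit read from the data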;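 note: 0% = median of neutral control wells and 100% = no fluorescence left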
UCH37 DUB inh: inhibitors of human UCH37 deubiquitinase, primary screen, biochemical, Ub-AMC cleavage, fluorescence. Ubiquitin carboxyl-terminal hydrolase isozyme L5 (Homo sapiens), Q9Y5K5. purified proteasome/UCH37. inhibition, % (test concentration not listed). hit rate 0.33% among 330,000. AID 588478, 2011;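 active = mean inhibition over replicate wells above about 20%, limit read from the data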;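 note: 0% = compound-free wells with enzyme and 100% = wells lacking proteasome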
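Test system – human UCH37 enzyme supplied as purified proteasome complex · Incubation – 30 min preincubation with enzyme, 25 min cleavage at room temperature · Detection – AMC fluorescence from Ub-AMC cleavage, excitation 355 nm, emission 460 nm · Benchmarks – no-proteasome wells (full inhibition) and compound-free wells (no inhibition)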
NSD2 HMT inh: NSD2 histone methyltransferase inhibitors, primary screen, biochemical, AlphaScreen, single concentration, set 2; inhibition, % at 12.5 µM; NSD2 peptide methylation, 120 min; hit rate 0.54% among 310,000; in the data active = inhibition above about 50%
Target sequence (O96028 whole entry, looked up): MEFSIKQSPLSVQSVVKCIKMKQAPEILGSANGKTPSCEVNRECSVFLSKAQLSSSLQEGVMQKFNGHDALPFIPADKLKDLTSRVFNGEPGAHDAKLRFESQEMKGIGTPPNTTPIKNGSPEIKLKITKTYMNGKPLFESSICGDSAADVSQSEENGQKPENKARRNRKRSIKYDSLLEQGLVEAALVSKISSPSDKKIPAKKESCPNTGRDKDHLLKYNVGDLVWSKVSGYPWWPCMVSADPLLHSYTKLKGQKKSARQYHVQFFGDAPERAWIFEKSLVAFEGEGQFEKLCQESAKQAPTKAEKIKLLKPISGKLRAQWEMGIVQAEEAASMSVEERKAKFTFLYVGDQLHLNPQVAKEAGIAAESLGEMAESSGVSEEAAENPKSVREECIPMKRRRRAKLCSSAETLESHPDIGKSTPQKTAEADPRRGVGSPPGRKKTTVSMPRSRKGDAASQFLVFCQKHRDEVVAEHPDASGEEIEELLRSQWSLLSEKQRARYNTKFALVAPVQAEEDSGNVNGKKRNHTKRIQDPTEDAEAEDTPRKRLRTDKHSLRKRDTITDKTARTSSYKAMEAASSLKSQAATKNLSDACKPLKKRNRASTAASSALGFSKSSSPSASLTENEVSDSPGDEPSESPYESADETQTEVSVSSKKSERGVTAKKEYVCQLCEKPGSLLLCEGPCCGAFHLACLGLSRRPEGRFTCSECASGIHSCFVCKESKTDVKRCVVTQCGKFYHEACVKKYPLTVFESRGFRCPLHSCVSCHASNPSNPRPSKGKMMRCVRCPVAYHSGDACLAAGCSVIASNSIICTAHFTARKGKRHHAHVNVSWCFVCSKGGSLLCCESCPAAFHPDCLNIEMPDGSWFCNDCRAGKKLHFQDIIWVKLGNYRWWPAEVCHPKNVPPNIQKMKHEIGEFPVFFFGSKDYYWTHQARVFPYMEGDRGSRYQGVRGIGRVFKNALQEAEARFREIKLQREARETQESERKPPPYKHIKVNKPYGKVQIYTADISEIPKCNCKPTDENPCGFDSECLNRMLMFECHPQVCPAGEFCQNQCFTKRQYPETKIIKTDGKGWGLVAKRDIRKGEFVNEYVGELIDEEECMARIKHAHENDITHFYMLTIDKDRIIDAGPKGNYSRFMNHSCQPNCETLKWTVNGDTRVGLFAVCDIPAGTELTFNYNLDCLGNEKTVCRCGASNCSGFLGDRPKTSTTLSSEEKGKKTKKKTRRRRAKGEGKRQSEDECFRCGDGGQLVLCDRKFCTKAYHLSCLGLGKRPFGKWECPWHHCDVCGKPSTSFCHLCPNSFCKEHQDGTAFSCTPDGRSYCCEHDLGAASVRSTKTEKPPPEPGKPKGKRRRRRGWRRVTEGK
TDP2 absorb: human TDP2 enzyme inhibitors, primary screen, biochemical, epi absorbance, recombinant enzyme; hit rate 0.34% among 370,000; AID 720702, 2013; inhibition, % at 12.8 µM; Tyrosyl-DNA phosphodiesterase 2 (Homo sapiens), O95551; T5PNP hydrolysis, p-nitrophenol absorbance 415 nm;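 active = inhibition above the mean of all tested compounds plus 3 SD, set per campaign, cut at about 25% in these data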;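 note: 0% = DMSO with enzyme and 100% = buffer with substrate but no TDP2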
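System – recombinant human TDP2 · Quantity – TDP2 enzyme at 120 nM final · Doses – single concentration, 12.8 µM nominal, with 1% DMSO · Incubation – 2 h at 37 °C · Measured by – epi absorbance of p-nitrophenol freed from T5PNP by hydrolysis · Read-out – % inhibition relative to enzyme-containing and enzyme-free wells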
IN multimer up: HIV-1 IN multimer formation enhancers, counter-screen for LEDGF/p75 integration inhibitor project, biochemical, TR-FRET; shares compounds with LEDGF integ inh; TR-FRET HIV-1 integrase multimerization; activation, % at 7.7 µM; hit rate 17% among 2,000; in the data active = activation above about 8.9%
TR-FRET interf: TR-FRET optical interference artefacts, confirmation, artefact control for LEDGF/p75-dependent integration inhibitor project, biochemical, HIV-1 IN multimerization | 2,000 tested, under 10 active | inhibition, % at 7.7 µM | shares compounds with LEDGF integ inh | TR-FRET optical interference counterscreen;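 active = inhibition above the mean over all tested compounds plus 3 SD, which no compound reached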;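 note: 0% = integrase with antibodies and DMSO and 100% = antibodies without integrase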
IN-LEDGF confirm: inhibitors of HIV-1 IN-LEDGF/p75 DNA integration, confirmation, biochemical, TR-FRET | shares compounds with LEDGF integ inh | TR-FRET LEDGF/p75-dependent HIV-1 integration | inhibition, % at 3.7 µM | hit rate 36% among 2,000 | AID 1053136, 2014; in the data active = inhibition above about 14%
Alpha artifact: AlphaScreen signal interference with preloaded methylated product, dose response, artefact control for NSD2 inhibitor project, biochemical, cherry-picked samples. shares compounds with NSD2 HMT inh. AlphaScreen artifact counterscreen, preloaded methylated H4 peptide. AC35, µM (series often up to 10 µM), for inactives: at the highest dose activity change, negative = signal loss. hit rate 9.4% among 1,500. AID 1053174, 2014; call rule not given here
* marks the source's active call; other numbers are inactive results.

How did CCn1c(C(C#N)=C(O)CCc2ccccc2)nc2ccccc21 do in these assays?
UCH37 DUB inh: -98

How did CC(CN1CCCCCC1)C(=O)NN (configuration not stated) do in these assays?
LEDGF integ inh: 1; Casp6 inh: -89; UCH37 DUB inh: 3; NSD2 HMT inh: -5; TDP2 absorb: 1

How did Cc1ccc(CSCC(=O)NN=Cc2cccc(OC3CSC3)c2)cc1 do in these assays?
UCH37 DUB inh: 5

How did CCOc1ccc(C=NNC(=O)c2ccccc2Cl)cc1CN1CC2CC(C1)c1cccc(=O)n1C2 (configuration not stated) do in these assays?
UCH37 DUB inh: 6

How did COC(=O)c1ccc(N2NC(=O)/C(=C/c3cc(OC)c(OC)c(OC)c3)C2=O)cc1 do in these assays?
LEDGF integ inh: 14*; UCH37 DUB inh: 7; NSD2 HMT inh: 2; TDP2 absorb: -5; IN multimer up: 3; TR-FRET interf: -12; IN-LEDGF confirm: -2

How did CCOC(=O)C1CCCN(C(=O)c2cc(-c3ccco3)nc3ccccc23)C1 (configuration not stated) do in these assays?
LEDGF integ inh: 25*; Casp6 inh: 16; UCH37 DUB inh: inactive; NSD2 HMT inh: 2; TDP2 absorb: 0; IN multimer up: 9; TR-FRET interf: -44; IN-LEDGF confirm: 48*

Results for Cc1cc(C)n2c(Nc3ccc4c(c3)OCCO4)c(-c3ccc(C)o3)nc2n1 ?
LEDGF integ inh: 24*; Casp6 inh: 21; UCH37 DUB inh: 5; TDP2 absorb: -2; IN multimer up: 2; TR-FRET interf: -8; IN-LEDGF confirm: 4

Results for CC(C)(C)OC(=O)N[C@@H](C(=O)OC(C)(C)C)c1ccccc1 ?
LEDGF integ inh: -1; Casp6 inh: 6; UCH37 DUB inh: 3; TDP2 absorb: -3

What do the screens show for `CC(=NNC(=O)c1ccccc1-n1cccc1)C1CC1`?
UCH37 DUB inh: 5

How did Cc1c(C(=O)Nc2ccc(F)cc2)cn2c(nc3ccccc32)c1C#N do in these assays?
LEDGF integ inh: 2; Casp6 inh: -1; UCH37 DUB inh: -28; NSD2 HMT inh: 0; TDP2 absorb: -4

What do the screens show for `CC12CCC(C)(c3nc4ccccc4nc31)C2(C)C`?
LEDGF integ inh: 1; Casp6 inh: -3; UCH37 DUB inh: 6; NSD2 HMT inh: 53*; TDP2 absorb: 2; Alpha artifact: -3%

Results for CCCCn1c(N)c(N(CCOC)C(=O)c2ccc(N3CCCC3)c([N+](=O)[O-])c2)c(=O)[nH]c1=O ?
LEDGF integ inh: 27*; Casp6 inh: 3; UCH37 DUB inh: 4; NSD2 HMT inh: 1; TDP2 absorb: -4; IN multimer up: 0; TR-FRET interf: -2; IN-LEDGF confirm: 2

How did CN=c1scc(-c2ccccc2F)n1/N=C/c1ccc(O)c(O)c1O do in these assays?
LEDGF integ inh: 22*; Casp6 inh: 21; NSD2 HMT inh: 11; TDP2 absorb: -17; IN multimer up: 0; TR-FRET interf: -1; IN-LEDGF confirm: 28*

What do the screens show for `O=C(CCl)Nc1cccc(S(=O)(=O)NC2=NCCCCC2)c1`?
LEDGF integ inh: -1; Casp6 inh: 2; UCH37 DUB inh: 2; NSD2 HMT inh: 0; TDP2 absorb: 4

Results for CC(=O)Nc1ccc(S(=O)(=O)/N=C2/NC(=O)/C(=C\c3ccco3)S2)cc1 ?
LEDGF integ inh: 23*; Casp6 inh: 65*; UCH37 DUB inh: 8; NSD2 HMT inh: 55*; TDP2 absorb: 13; IN multimer up: 6; TR-FRET interf: -20; IN-LEDGF confirm: 6; Alpha artifact: -7%

What do the screens show for `CCN1CCN(CCCNC(=O)c2ccc3c(c2)NC(=O)/C(=C\c2cccc(C)c2)S3)CC1`?
LEDGF integ inh: -5; Casp6 inh: -82; UCH37 DUB inh: 11; NSD2 HMT inh: 51*; TDP2 absorb: -3; Alpha artifact: -5%

How did COCCOC(=O)c1c(N)n(CCCN2CCOCC2)c2nc3ccccc3nc12 do in these assays?
LEDGF integ inh: 3; Casp6 inh: 0; UCH37 DUB inh: inactive; NSD2 HMT inh: 1; TDP2 absorb: 2

What do the screens show for `CC1(OC(=O)c2ccc(Cl)nc2)C(=O)C=C2C=C3CCCN3C=C2C1=O` (configuration not stated)?
LEDGF integ inh: 18*; Casp6 inh: 27; UCH37 DUB inh: 5; TDP2 absorb: 11; IN multimer up: 8; TR-FRET interf: -42; IN-LEDGF confirm: 42*

How did COc1cccc(CNC(=S)Nc2ccc(Cl)cc2C)c1 do in these assays?
LEDGF integ inh: 2; Casp6 inh: -4; UCH37 DUB inh: -1; NSD2 HMT inh: 75*; TDP2 absorb: -4; Alpha artifact: 3%

Results for CCOc1ccc(/C=C2\SC(=S)NC2=O)cc1OC ?
LEDGF integ inh: -1; Casp6 inh: 10; UCH37 DUB inh: 12; NSD2 HMT inh: 3; TDP2 absorb: -10

How did Nc1ccccc1C(O)(Cc1ccccc1)c1ccccc1 (configuration not stated) do in these assays?
LEDGF integ inh: 87*; Casp6 inh: 1; UCH37 DUB inh: 1; NSD2 HMT inh: 0; TDP2 absorb: 4; IN multimer up: 0; TR-FRET interf: 1; IN-LEDGF confirm: -3

What do the screens show for `CC(C(=O)O)N1C(=O)/C(=C/C=C/c2ccco2)SC1=S` (configuration not stated)?
LEDGF integ inh: 93*; UCH37 DUB inh: 2; NSD2 HMT inh: 176*; TDP2 absorb: 3; IN multimer up: 48*; TR-FRET interf: -169; IN-LEDGF confirm: 88*; Alpha artifact: 4.3µM*

Results for CSc1nc(NCc2ccco2)c2sc3nc(C(C)C)c4c(c3c2n1)CC(C)(C)OC4 ?
LEDGF integ inh: -2; UCH37 DUB inh: -46; TDP2 absorb: 3
